ChEMBL document CHEMBL1926565, “Synthesis, antiproliferative activities and telomerase inhibition evaluation of novel asymmetrical 1,2-disubstituted amidoanthraquinone derivatives” (Eur J Med Chem, 2012)
Active and inactive are the calls of the source. The rule behind the calls is not given here.

Tests used:
SK-MEL-28 = test: Cytotoxicity against human SK-MEL-28 cells assessed as cellular growth at 10 uM; format: functional
Method in brief: (§1)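 Single-dose screen run by the NCI across its 60-human-tumour-cell-line panel; growth recorded for each cell line.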

786-0 = test: Cytotoxicity against human 786-0 cells assessed as cellular growth at 10 uM; format: functional; method in brief: as §1
A498 [1] = test: Cytotoxicity against human A498 cells assessed as cellular growth at 10 uM; format: functional; method in brief: as §1
SN12C [2] = test: Cytotoxicity against human SN12C cells assessed as cellular growth at 10 uM; format: functional
TK-10 [3] = test: Cytotoxicity against human TK10 cells assessed as cellular growth at 10 uM; format: functional
PC-3 = test: Cytotoxicity against human PC3 cells assessed as cellular growth at 10 uM; format: functional; method in brief: as §1
BT-549 = test: Cytotoxicity against human BT549 cells assessed as cellular growth at 10 uM; format: functional; method in brief: as §1
T47D [4] = test: Cytotoxicity against human T47D cells assessed as cellular growth at 10 uM; format: functional
[5] = target: Telomerase reverse transcriptase (Homo sapiens) (UniProt O14746); test: Inhibition of telomerase activity in human H1299 cell free extract at 10 uM by modified TRAP assay
Telomerase reverse transcriptase (Homo sapiens), sequence (O14746 whole entry): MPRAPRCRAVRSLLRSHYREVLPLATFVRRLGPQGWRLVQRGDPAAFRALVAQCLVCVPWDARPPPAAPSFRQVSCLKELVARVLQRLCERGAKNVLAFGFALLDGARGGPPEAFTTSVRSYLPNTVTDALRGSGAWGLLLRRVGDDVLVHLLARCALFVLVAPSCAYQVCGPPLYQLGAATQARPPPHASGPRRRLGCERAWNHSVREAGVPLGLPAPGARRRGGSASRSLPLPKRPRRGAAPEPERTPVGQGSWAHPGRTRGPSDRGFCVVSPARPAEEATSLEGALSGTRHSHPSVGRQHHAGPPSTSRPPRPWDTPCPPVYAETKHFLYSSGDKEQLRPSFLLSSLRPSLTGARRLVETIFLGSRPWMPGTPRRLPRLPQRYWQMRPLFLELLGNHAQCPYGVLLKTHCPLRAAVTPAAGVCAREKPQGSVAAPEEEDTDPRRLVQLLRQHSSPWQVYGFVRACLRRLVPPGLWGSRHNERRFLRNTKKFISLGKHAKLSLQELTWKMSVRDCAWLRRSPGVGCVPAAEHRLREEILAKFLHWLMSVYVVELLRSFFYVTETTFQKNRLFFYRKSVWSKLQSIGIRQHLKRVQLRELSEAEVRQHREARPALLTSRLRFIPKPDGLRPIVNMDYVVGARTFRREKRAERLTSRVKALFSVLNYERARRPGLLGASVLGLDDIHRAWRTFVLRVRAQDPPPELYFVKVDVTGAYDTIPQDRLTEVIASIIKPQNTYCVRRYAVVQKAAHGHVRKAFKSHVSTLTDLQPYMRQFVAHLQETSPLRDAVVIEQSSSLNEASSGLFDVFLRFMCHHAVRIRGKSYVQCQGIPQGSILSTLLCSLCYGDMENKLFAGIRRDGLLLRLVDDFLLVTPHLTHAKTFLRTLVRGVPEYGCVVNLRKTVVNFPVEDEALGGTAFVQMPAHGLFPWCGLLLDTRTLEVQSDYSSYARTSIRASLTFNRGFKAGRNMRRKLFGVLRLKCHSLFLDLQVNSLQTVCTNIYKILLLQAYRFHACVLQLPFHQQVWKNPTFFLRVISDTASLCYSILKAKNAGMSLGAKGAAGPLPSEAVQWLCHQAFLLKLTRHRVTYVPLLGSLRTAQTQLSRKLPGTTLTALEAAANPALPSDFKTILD
Method in brief: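 TRAP assay using total cell lysate from H1299 lung cancer cells as the telomerase source, with protein measured against BSA standards. Compounds tested at 10 µM. Controls were lysate without inhibitor (positive) and RNase A-treated extract without inhibitor (negative).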

MOLT-4 = test: Cytotoxicity against human MOLT4 cells assessed as cellular growth at 10 uM; format: functional; method in brief: as §1
K562 [6] = test: Cytotoxicity against human K562 cells assessed as cellular growth at 10 uM; format: functional; method in brief: as §1
NCI-H522 [7] = test: Cytotoxicity against human NCI-H522 cells assessed as cellular growth at 10 uM; format: functional; method in brief: as §1
HT-29 [8] = test: Cytotoxicity against human HT-29 cells assessed as cellular growth at 10 uM; format: functional; method in brief: as §1
SF-268 [9] = test: Cytotoxicity against human SF268 cells assessed as cellular growth at 10 uM; format: functional; method in brief: as §1
SK-MEL-2 [10] = test: Cytotoxicity against human SK-MEL-2 cells assessed as cellular growth at 10 uM; format: functional; method in brief: as §1
[11] = target: Telomerase reverse transcriptase (Homo sapiens) (UniProt O14746); test: Residual activity of human TERT in H1299 cells at 1 uM after 24 hrs by SEAP reporter gene assay
SR = test: Anticancer activity against human SR cells; format: functional
Method in brief: (§2)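 NCI 60-human-tumour-cell-line panel. Selected analogues were first run at one dose, then some were carried into multi-dose testing. GI50 (50% growth inhibition), TGI (total growth inhibition) and LC50 (50% cell kill) were read as values interpolated where the dose–response curves cross these levels.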

K562 [12] = test: Anticancer activity against human K562 cells; format: functional; method in brief: as §2
RPMI-8226 = test: Anticancer activity against human RPMI8226 cells; format: functional; method in brief: as §2
EKVX = test: Anticancer activity against human EKVX cells; format: functional; method in brief: as §2
HOP-62 = test: Anticancer activity against human HOP62 cells; format: functional; method in brief: as §2
HOP-92 = test: Anticancer activity against human HOP92 cells; format: functional; method in brief: as §2
NCI-H226 = test: Anticancer activity against human NCI-H226 cells; format: functional; method in brief: as §2
NCI-H23 = test: Anticancer activity against human NCI-H23 cells; format: functional; method in brief: as §2
NCI-H460 = test: Anticancer activity against human NCI-H460 cells; format: functional; method in brief: as §2
NCI-H522 [13] = test: Anticancer activity against human NCI-H522 cells; format: functional; method in brief: as §2
A549 = test: Anticancer activity against human A549 cells; format: functional; method in brief: as §2
COLO 205 = test: Anticancer activity against human COLO205 cells; format: functional; method in brief: as §2
HCC 2998 = test: Anticancer activity against human HCC2998 cells; format: functional; details: read-out: LC50 (the source's name); method in brief: as §2
HCT-15 = test: Anticancer activity against human HCT15 cells; format: functional; method in brief: as §2
HT-29 [14] = test: Anticancer activity against human HT-29 cells; format: functional; details: read-out: LC50 (the source's name); method in brief: as §2
KM12 = test: Anticancer activity against human KM12 cells; format: functional; method in brief: as §2
SW-620 = test: Anticancer activity against human SW620 cells; format: functional
SF-268 [15] = test: Anticancer activity against human SF268 cells; format: functional; details: read-out: LC50 (the source's name); method in brief: as §2
SK-MEL-2 [16] = test: Anticancer activity against human SK-MEL-2 cells; format: functional; method in brief: as §2
SK-MEL-5 = test: Anticancer activity against human SK-MEL-5 cells; format: functional; method in brief: as §2
IGROV-1 = test: Anticancer activity against human IGROV1 cells; format: functional; method in brief: as §2
OVCAR-8 = test: Anticancer activity against human OVCAR8 cells; format: functional; method in brief: as §2
NCI/ADR-RES = test: Anticancer activity against human NCI/ADR-RES cells; format: functional; method in brief: as §2
SK-OV-3 = test: Anticancer activity against human SKOV3 cells; format: functional; method in brief: as §2
A498 [17] = test: Anticancer activity against human A498 cells; format: functional; method in brief: as §2
SN12C [18] = test: Anticancer activity against human SN12C cells; format: functional; method in brief: as §2
TK-10 [19] = test: Anticancer activity against human TK10 cells; format: functional
UO-31 = test: Anticancer activity against human UO31 cells; format: functional; details: read-out: LC50 (the source's name)
MCF7 = test: Anticancer activity against human MCF7 cells; format: functional; method in brief: as §2
MDA-MB-231 = test: Anticancer activity against human MDA-MB-231 cells; format: functional; method in brief: as §2
T47D [20] = test: Anticancer activity against human T47D cells; format: functional
[21] = read-out: LC50 (the source's name)

Compound: Cc1ccc(C(=O)Nc2c(NC(=O)CN3CCCC3)ccc3c2C(=O)c2ccccc2C3=O)cc1
- Activity (SK-MEL-28): 92.18%
- Activity (786-0): 65.15%
- Activity (A498 [1]): 68.12%
- Activity (SN12C [2]): 74.82%
- Activity (TK-10 [3]): 86.85%
- Activity (PC-3): 75%
- Activity (BT-549): 81.58%
- Activity (T47D [4]): 44.33%
- inhibition [5]: inactive
- Activity (MOLT-4): 48.2%
- Activity (K562 [6]): 40.86%
- Activity (NCI-H522 [7]): 103.02%
- Activity (HT-29 [8]): 31.34%
- Activity (SF-268 [9]): 86.17%
- Activity (SK-MEL-2 [10]): 102.17%
- residual activity [11]: 81%

Compound: Cc1ccc(C(=O)Nc2c(NC(=O)CCl)ccc3c2C(=O)c2ccccc2C3=O)cc1
- Activity (SK-MEL-28): -31.94%
- Activity (786-0): 11.3%
- Activity (A498 [1]): 123.78%
- Activity (SN12C [2]): -81.02%
- Activity (TK-10 [3]): 130.52%
- Activity (PC-3): 6.81%
- Activity (BT-549): 28.19%
- Activity (T47D [4]): -49.46%
- GI50 (SR): 1.59 µM
- LC50 (SR): > 50 µM
- TGI (SR): > 50 µM
- GI50 (K562 [12]): 1.87 µM
- LC50 (50% net cell kill) (K562 [12]): > 50 µM
- TGI (K562 [12]): 4.04 µM
- GI50 (RPMI-8226): 1.35 µM
- LC50 (50% cell kill) (RPMI-8226): > 50 µM
- TGI (RPMI-8226): > 50 µM
- GI50 (EKVX): 1.98 µM
- TGI (EKVX): 14.9 µM
- CC50 (EKVX; [21]): > 50 µM
- GI50 (HOP-62): 2.97 µM
- LC50 (50% cell kill) (HOP-62): 24.4 µM
- TGI (HOP-62): 9.49 µM
- GI50 (HOP-92): 9.73 µM
- LC50 (concentration giving 50% cell kill) (HOP-92): > 50 µM
- TGI (HOP-92): 31.7 µM
- GI50 (NCI-H226): 8.81 µM
- TGI (NCI-H226): 20.8 µM
- CC50 (NCI-H226; [21]): 49.1 µM
- GI50 (NCI-H23): 1.78 µM
- LC50 (50% cell kill) (NCI-H23): 31.4 µM
- TGI (NCI-H23): 8.28 µM
- GI50 (NCI-H460): 5.81 µM
- LC50 (50% cell kill) (NCI-H460): 34.1 µM
- TGI (NCI-H460): 14.1 µM
- GI50 (NCI-H522 [13]): 0.88 µM
- TGI (NCI-H522 [13]): 2.03 µM
- GI50 (A549): 12.3 µM
- TGI (A549): 29.2 µM
- CC50 (A549; [21]): > 50 µM
- GI50 (COLO 205): 2.95 µM
- LC50 (COLO 205): 23.7 µM
- TGI (COLO 205): 9.65 µM
- CC50 (HCC 2998): 29.4 µM
- LC50 (HCT-15): 28.4 µM
- CC50 (HT-29 [14]): > 50 µM
- GI50 (KM12): 5.56 µM
- LC50 (KM12): 28.3 µM
- TGI (KM12): 12.6 µM
- GI50 (SW-620): 1.87 µM
- TGI (SW-620): 9.31 µM
- CC50 (SW-620; [21]): > 50 µM
- CC50 (SF-268 [15]): > 50 µM
- GI50 (SK-MEL-2 [16]): 1.34 µM
- TGI (SK-MEL-2 [16]): 4.4 µM
- CC50 (SK-MEL-2 [16]; [21]): > 50 µM
- GI50 (SK-MEL-5): 0.83 µM
- TGI (SK-MEL-5): 1.53 µM
- CC50 (SK-MEL-5; [21]): 2.83 µM
- GI50 (IGROV-1): 5.6 µM
- TGI (IGROV-1): 17 µM
- CC50 (IGROV-1; [21]): > 50 µM
- GI50 (OVCAR-8): 3.32 µM
- TGI (OVCAR-8): 28.5 µM
- CC50 (OVCAR-8; [21]): > 50 µM
- GI50 (NCI/ADR-RES): 9.46 µM
- TGI (NCI/ADR-RES): 30.7 µM
- CC50 (NCI/ADR-RES; [21]): > 50 µM
- GI50 (SK-OV-3): 13.2 µM
- TGI (SK-OV-3): 35.9 µM
- CC50 (SK-OV-3; [21]): > 50 µM
- GI50 (A498 [17]): 9.87 µM
- TGI (A498 [17]): 22.5 µM
- CC50 (A498 [17]; [21]): > 50 µM
- GI50 (SN12C [18]): 1.22 µM
- TGI (SN12C [18]): 3.66 µM
- CC50 (SN12C [18]; [21]): > 50 µM
- GI50 (TK-10 [19]): 2.34 µM
- TGI (TK-10 [19]): 4.94 µM
- CC50 (TK-10 [19]; [21]): 29.2 µM
- CC50 (UO-31): 41.3 µM
- GI50 (MCF7): 1.12 µM
- TGI (MCF7): 4.95 µM
- CC50 (MCF7; [21]): > 50 µM
- GI50 (MDA-MB-231): 6.51 µM
- TGI (MDA-MB-231): > 50 µM
- CC50 (MDA-MB-231; [21]): > 50 µM
- GI50 (T47D [20]): 1.19 µM
- TGI (T47D [20]): 4.04 µM
- CC50 (T47D [20]; [21]): 46.3 µM
- inhibition [5]: inactive
- Activity (MOLT-4): -23.17%
- Activity (NCI-H522 [7]): 57.88%
- Activity (HT-29 [8]): 3.37%
- Activity (SF-268 [9]): 14.63%
- Activity (SK-MEL-2 [10]): 52%
- residual activity [11]: 109%
